In ChEMBL document CHEMBL1135653, “Novel apoptosis-inducing trans-platinum piperidine derivatives: synthesis and biological characterization” (J Med Chem, 2002):
Several values for one entry are separate records, joined by “and”; a condition that tells them apart may be missing. Identical values can stand only once.

Legend:
[1] = In vitro growth inhibition against C-26 cells incubated for 4 hr using cytotoxicity assay; format: functional, cell-based, Mus musculus
Outline: (§1)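 Methylene blue staining assay. Exponentially growing cells plated, incubated 24 h, then drugs added at various concentrations (saline for controls), four wells per variant. Drug exposure 4, 24 or 72 h, then washed and grown in fresh medium to 72 h total. Cells fixed in 2.5% glutaraldehyde, stained with 1% MB in 0.1 M borate pH 8.5, dye extracted with 0.1 N HCl at 37 °C, OD read at 620 nm. IC50 given as mean ± SD from at least two experiments.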

[2] = In vitro growth inhibition against C-26 cells incubated for 72 hr using cytotoxicity assay; format: functional, cell-based, Mus musculus; outline: as §1
OV-1063 [3] = test: In vitro growth inhibition against OV-1063 cells incubated for 24 hr using cytotoxicity assay; format: functional, cell-based, Homo sapiens; outline: as §1
[4] = In vitro growth inhibition against C-26 cells incubated for 24 hr using cytotoxicity assay; format: functional, cell-based, Mus musculus; outline: as §1
OV-1063 [5] = test: In vitro growth inhibition against OV-1063 cells incubated for 4 hr using cytotoxicity assay; format: functional, cell-based, Homo sapiens; outline: as §1
OV-1063 [6] = test: In vitro growth inhibition against OV-1063 cells incubated for 72 hr using cytotoxicity assay; format: functional, cell-based, Homo sapiens; outline: as §1
[7] = Solubility was determined in DDW(double distilled water) at 37 degrees Centigrade; format: physicochemical; conditions: buffer

Solubility [7] [µg/mL]	Substance	IC50 [1]	IC50 [2]	IC50 (OV-1063 [3])	IC50 [4]	IC50 (OV-1063 [5])	IC50 (OV-1063 [6])
30	trans-[ptcl2(4-pic)(pip)]	4.5 µM	1.75 µM	6 µM	2.5 µM	6.5 µM	4.5 µM
7500	trans-[ptcl2(4-pic)(pz)] HCl	5.5 µM	3.5 µM	6 µM	4.5 µM	7.4 µM	5.1 µM

Continued, substance first:

Substance	Solubility [7] [µg/mL]	IC50 [1]	IC50 [2]	IC50 (OV-1063 [3])	IC50 [4]	IC50 (OV-1063 [5])	IC50 (OV-1063 [6])
TRANSPLATIN	240	64 µM	41 µM	73 µM	46 µM	81 µM	52 µM
cis-[ptcl2(NH3)(4-pic)]	–	12 µM and 5.1 µM	11 µM and 3.7 µM	16 µM and 5.1 µM	11 µM and 4.7 µM	18 µM and 6 µM	14 µM and 4 µM
CISPLATIN	2100	1.5 µM	0.2 µM	0.7 µM	0.6 µM	2 µM	0.5 µM
